Common to all, as to settings: stereoisomer not certain
For assay [1], the target named is T1, UniProt Q8VFP5.
T1 sequence (whole entry): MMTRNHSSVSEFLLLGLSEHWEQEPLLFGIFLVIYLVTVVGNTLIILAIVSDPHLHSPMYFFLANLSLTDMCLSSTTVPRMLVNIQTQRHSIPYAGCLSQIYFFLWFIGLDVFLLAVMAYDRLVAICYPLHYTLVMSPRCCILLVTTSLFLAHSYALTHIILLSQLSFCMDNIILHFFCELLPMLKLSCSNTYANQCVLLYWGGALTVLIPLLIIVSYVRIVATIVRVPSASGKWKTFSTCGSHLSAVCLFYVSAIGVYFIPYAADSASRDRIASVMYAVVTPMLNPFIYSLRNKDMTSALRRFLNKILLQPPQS
The procedure, abridged:
(§1)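 Each receptor–molecule pair is labelled responsive or non-responsive (inactive) according to whether the original authors judged the measured signal statistically different from baseline. The data were taken from the main text and supplementary material of published papers and checked for typos and inconsistencies. Assay methods differed by source, with transient luciferase assays in mammalian cell lines being common.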

In assay [2] the target is T2, UniProt Q8VG01.
T2 sequence (whole entry): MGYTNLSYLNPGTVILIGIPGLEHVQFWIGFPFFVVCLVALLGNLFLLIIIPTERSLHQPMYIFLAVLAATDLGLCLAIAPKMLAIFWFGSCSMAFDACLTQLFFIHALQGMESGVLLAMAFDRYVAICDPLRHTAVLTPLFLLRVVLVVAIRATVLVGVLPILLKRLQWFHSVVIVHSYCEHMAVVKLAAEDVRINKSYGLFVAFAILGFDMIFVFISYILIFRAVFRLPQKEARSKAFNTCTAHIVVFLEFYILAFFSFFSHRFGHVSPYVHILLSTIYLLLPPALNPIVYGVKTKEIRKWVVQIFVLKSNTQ
Summed up:
as §1

The target in assay [3] is T3, UniProt Q8VFZ6.
T3 sequence (whole entry): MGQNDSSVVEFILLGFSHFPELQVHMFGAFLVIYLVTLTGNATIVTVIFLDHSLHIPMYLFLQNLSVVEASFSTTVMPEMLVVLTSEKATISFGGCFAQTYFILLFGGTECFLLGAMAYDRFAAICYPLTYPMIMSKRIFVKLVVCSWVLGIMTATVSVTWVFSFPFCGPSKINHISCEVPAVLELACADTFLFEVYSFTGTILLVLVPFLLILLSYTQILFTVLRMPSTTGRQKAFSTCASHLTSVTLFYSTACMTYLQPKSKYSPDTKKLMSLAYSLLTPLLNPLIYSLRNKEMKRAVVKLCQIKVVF
The procedure, abridged:
as §1

In assay [4] the target is T4, UniProt Q8VG22.
T4 sequence (whole entry): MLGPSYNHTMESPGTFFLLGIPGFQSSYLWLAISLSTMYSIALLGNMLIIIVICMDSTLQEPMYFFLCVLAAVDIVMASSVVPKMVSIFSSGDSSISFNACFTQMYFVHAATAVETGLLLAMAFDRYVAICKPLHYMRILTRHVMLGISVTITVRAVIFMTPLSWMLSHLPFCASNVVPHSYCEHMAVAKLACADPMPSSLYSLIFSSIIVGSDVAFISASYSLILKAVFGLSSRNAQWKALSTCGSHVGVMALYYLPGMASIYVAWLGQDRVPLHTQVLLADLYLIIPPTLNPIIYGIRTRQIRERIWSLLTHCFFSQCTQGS
Summed up:
as §1

Assay [5] deals with UniProt Q8VG26. Summed up:
as §1

Each structure is given as a SMILES string.
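Also: active if original authors judged signal statistically different from baseline.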

Chain of UniProt Q8VG26 (Q8VG26 as listed by the source): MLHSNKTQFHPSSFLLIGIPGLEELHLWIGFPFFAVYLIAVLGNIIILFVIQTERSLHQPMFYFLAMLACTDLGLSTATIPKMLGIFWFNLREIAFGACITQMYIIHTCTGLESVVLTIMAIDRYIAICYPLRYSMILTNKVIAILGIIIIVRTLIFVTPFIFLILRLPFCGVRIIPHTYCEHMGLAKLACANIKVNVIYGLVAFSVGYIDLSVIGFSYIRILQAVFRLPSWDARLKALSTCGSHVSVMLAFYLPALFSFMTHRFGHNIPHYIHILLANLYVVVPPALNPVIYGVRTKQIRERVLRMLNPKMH

As to `CC=CC(=O)C1=C(C)CCCC1(C)C`, the “odorant receptor agonist call” value in assay [1] and in assay [2] was “inactive” throughout.

Take `CCOC(=O)C(C)CC` (stereo unspecified): the “odorant receptor agonist call” value in assay [1] and in assay [2] was “inactive” in each case.

With `COc1ccccc1`, the “odorant receptor agonist call” value in assay [1] and in assay [2] was “inactive” in each case.

Take `CCCC(C)C(=O)OCC` (stereo unspecified): the “odorant receptor agonist call” value in assay [1] and in assay [2] was “inactive” each time.

As for `CCc1ccccc1O`, the “odorant receptor agonist call” value in assay [1] and in assay [2] was “inactive” each time.

For `COc1cnccn1`, the “odorant receptor agonist call” value in assay [1] and in assay [2] was “inactive” in each case.

As to `CCCCCOC(=O)CCC`, the “odorant receptor agonist call” value in assay [1] and in assay [2] was “inactive” throughout.

Take `CCCCCCC(=O)OCCCC`: the “odorant receptor agonist call” value in assay [1] is “inactive”. In addition, the “odorant receptor agonist call” value in assay [2] was “active”.

As for `CCCCCCCOC(=O)C(C)C`, the “odorant receptor agonist call” value in assay [1] and in assay [2] was “inactive” in each case.

Regarding `Cc1ccc(C(C)C)c(O)c1`, the “odorant receptor agonist call” value in assay [1] and in assay [2] was “inactive” throughout.

Turning to `CCCCCCC(C)O` (stereo unspecified), the “odorant receptor agonist call” value in assay [1] and in assay [2] was “inactive” in each case.

As to `CC=C(C)C=O`, the “odorant receptor agonist call” value in assay [1] and in assay [2] was “inactive” in each case.

`CCCCCCCCOC=O`: the “odorant receptor agonist call” value in assay [1] and in assay [2] was “inactive” each time.

`Cc1c(C)c(C)c(C=O)c(C)c1C`: the “odorant receptor agonist call” value in assay [1] and in assay [2] was “inactive” each time.

Take `CC(C)=C1CCC(C)CC1=O` (stereo unspecified): the “odorant receptor agonist call” value in assay [1] and in assay [2] was “inactive” each time.

For `C1CCOCC1`, the “odorant receptor agonist call” value in assay [1] and in assay [2] was “inactive” each time.

On to `CCCCOC(=O)C(C)OC(=O)CCC` (stereo unspecified), for which the “odorant receptor agonist call” value in assay [3], in assay [2] and in assay [4] was “inactive” each time.

With `CC1(C)CC(=O)CC(=O)C1`, the “odorant receptor agonist call” value in assay [1] and in assay [2] was “inactive” in each case.

With `CCCCCCCCC=CC=O`, the “odorant receptor agonist call” value in assay [1] and in assay [2] was “inactive” in each case.

For the compound `CCC(C(=O)O)c1ccccc1` (stereo unspecified), the “odorant receptor agonist call” value in assay [3], in assay [2] and in assay [4] was “inactive” each time.

`O=C(O)CCCCCBr`: in assay [1], the “odorant receptor agonist call” value was “inactive”. In assay [2], the “odorant receptor agonist call” value is “active”.

`O=C([O-])CCCCCCCC(=O)[O-].[H+].[H+]`: the “odorant receptor agonist call” value in assay [1], in assay [2] and in assay [5] was “inactive” each time.

In the case of `CCCCCCCC(=O)[O-].[H+]`, the “odorant receptor agonist call” value in assay [3], in assay [4] and in assay [5] was “inactive” each time. The “odorant receptor agonist call” value in assay [2] is “active”.

`CC(=O)OC1(C)CCC23CC1C(C)(C)C2CCC3C` (stereo unspecified): the “odorant receptor agonist call” value in assay [1] and in assay [2] was “inactive” in each case.

For the compound `C=CC(C)=CCC=C(C)CCC=C(C)C`, the “odorant receptor agonist call” value in assay [1] and in assay [2] was “inactive” in each case.

`OCCc1ccccc1`: the “odorant receptor agonist call” value in assay [1] and in assay [2] was “inactive” in each case.

For the compound `C=CC(=C)CCC=C(C)CCC=C(C)C`, the “odorant receptor agonist call” value in assay [1] and in assay [2] was “inactive” each time.

Take `CC(=O)OCCc1ccccc1`: the “odorant receptor agonist call” value in assay [1] and in assay [2] was “inactive” throughout.

For `CCCC(C)=O`, the “odorant receptor agonist call” value in assay [3], in assay [2], in assay [4] and in assay [5] was “inactive” in each case.

As for `Cc1ccccc1OC(=O)C(C)C`, the “odorant receptor agonist call” value in assay [1] and in assay [2] was “inactive” in each case.

Take `CC1CC=CCCCCCCCCCC(=O)C1` (stereo unspecified): the “odorant receptor agonist call” value in assay [1] and in assay [2] was “inactive” each time.

Take `CCC(C)O` (stereo unspecified): the “odorant receptor agonist call” value in assay [1] and in assay [2] was “inactive” throughout.

These data come from the M2OR odorant receptor database.
